From ChEMBL document CHEMBL1275443, “Functional diversity among metallo-beta-lactamases: characterization of the CAR-1 enzyme of Erwinia carotovora” (2008)

Legend:
[1] = system: Pectobacterium atrosepticum; test: Ratio of Kcat to Km for Erwinia carotovora subsp. atroseptica DSM 30184 beta-Lactamase CAR-1
Outline: (§1)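 Recombinant CAR-1, expressed in E. coli BL21(DE3)/pET9-CAR-1 and purified by DEAE-Sepharose then Mono Q chromatography in Zn-containing buffers. Enzyme was diluted in HZN buffer (50 mM HEPES-NaOH pH 7.5, 50 µM ZnSO4) with 20 µg/ml BSA and used at 1.9–3,800 nM.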

[2] = system: Pectobacterium atrosepticum; test: Activity of Erwinia carotovora subsp. atroseptica DSM 30184 beta-lactamase CAR-1; outline: as §1
Bradyrhizobium japonicum = test: Ratio of Kcat to Km for Bradyrhizobium japonicum beta-Lactamase BJP-1

| Compound | kcat/Km [1] | Km [2] [µM] | kcat [2] [s⁻¹] | kcat/Km (Bradyrhizobium japonicum) |
| --- | --- | --- | --- | --- |
| CO/N=C(\C(=O)N[C@@H]1C(=O)N2C(C(=O)O)=C(COC(C)=O)CS[C@H]12)c1csc(N)n1 | 1.5 ×10⁶ /M/s | 160 | 250 | 1.4 ×10⁵ /M/s |
| C[C@@H](O)[C@H]1C(=O)N2C(C(=O)O)=C(SCCNC=N)C[C@H]12 |  |  |  | 6 ×10⁴ /M/s |
| CC(C)(O/N=C(\C(=O)N[C@@H]1C(=O)N2C(C(=O)[O-])=C(C[n+]3ccccc3)CS[C@H]12)c1csc(N)n1)C(=O)O | 2.9 ×10⁵ /M/s | > 561 | > 160 |  |
| CCN1CCN(C(=O)N[C@@H](C(=O)N[C@@H]2C(=O)N3[C@@H]2SC(C)(C)[C@@H]3C(=O)O)c2ccccc2)C(=O)C1=O | 2.6 ×10⁴ /M/s | 340 | 9 | 6.7 ×10⁴ /M/s |
| CC(=O)OCC1=C(C(=O)O)N2C(=O)[C@@H](NC(=O)Cc3cccs3)[C@H]2SC1 | 1.2 ×10⁶ /M/s | 200 | 240 |  |
| CO/N=C(\C(=O)N[C@@H]1C(=O)N2C(C(=O)O)=C(CSc3nc(=O)c(O)nn3C)CS[C@H]12)c1csc(N)n1 | 9.9 ×10⁴ /M/s | 130 | 13 | 9.6 ×10⁴ /M/s |
| CO/N=C(\C(=O)N[C@@H]1C(=O)N2C(C(=O)[O-])=C(C[N+]3(C)CCCC3)CS[C@H]12)c1csc(N)n1 |  |  |  | 2 ×10² /M/s |
| CC1(C)S[C@@H]2[C@H](NC(=O)Cc3ccccc3)C(=O)N2[C@H]1C(=O)O | 9.2 ×10³ /M/s | 200 | 2 | 1.3 ×10⁵ /M/s |
| C[C@@H](O)[C@H]1C(=O)N2C(C(=O)O)=C([C@H]3CCCO3)S[C@H]12 | 4.4 ×10⁴ /M/s | 120 | 5 | 6.8 ×10³ /M/s |
| CC1(C)S[C@@H]2[C@H](NC(=O)[C@H](N)c3ccccc3)C(=O)N2[C@H]1C(=O)O | 3.2 ×10³ /M/s | 1600 | 5 | 1.9 ×10⁴ /M/s |
| CO[C@@]1(NC(=O)Cc2cccs2)C(=O)N2C(C(=O)O)=C(COC(N)=O)CS[C@@H]21 | 4.7 ×10³ /M/s | > 1570 | > 7 | 7.1 ×10⁴ /M/s |
| CC1(C)S[C@@H]2[C@H](NC(=O)[C@H](C(=O)O)c3ccsc3)C(=O)N2[C@H]1C(=O)O | 1.3 ×10⁴ /M/s | 640 | 9 |  |
| CO/N=C(\C(=O)N[C@@H]1C(=O)N2C(C(=O)O)=C(COC(N)=O)CS[C@H]12)c1ccco1 | 3.6 ×10⁶ /M/s | 110 | 400 | 5 ×10⁵ /M/s |
